Reference: BindingDB's records for doi:10.1021/jm00069a013 (University of North Carolina, 1993)
Structures can show the parent of a compound that is named as a salt.

Assays:
[1] = Binding affinity against sigma receptor from guinea pig brain (minus cerebellum) homogenates, using the novel [3H]-(+/-)-4 as radioligand
[2] = Binding affinity against sigma receptor from guinea pig brain (minus cerebellum) homogenates, using [3H]ditolylguanidine (DTG) as radioligand.
Outline: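 Competition binding with whole guinea pig brain (minus cerebellum) homogenates in 10 mM Tris-HCl without added cations. Nonspecific binding was defined by 10 μM haloperidol. Concentrations were tested in duplicate, with three replications. IC50 values came from curve fitting.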

Structure (SMILES)	IC50 [1] [nM]	IC50 [2] [nM]
CN(C)C1Cc2ccccc2C(c2ccccc2)C1 (stereo not drawn) [cis-Dimethyl-(4-phenyl-1,2,3,4-tetrahydro-naphthalen-2-yl)-amine; hydrochloride]	–	960
NC1Cc2ccccc2C(c2ccccc2)C1 (stereo not drawn) [trans-4-Phenyl-1,2,3,4-tetrahydro-naphthalen-2-ylamine; hydrochloride]	–	> 10000
C=CCN(C)C1Cc2ccccc2C(c2ccccc2)C1 (stereo not drawn) [trans-Allyl-methyl-(4-phenyl-1,2,3,4-tetrahydro-naphthalen-2-yl)-amine; hydrochloride]	–	1550
C=CCN(CC=C)C1Cc2ccccc2C(c2ccccc2)C1 (stereo not drawn) [trans-Diallyl-(4-phenyl-1,2,3,4-tetrahydro-naphthalen-2-yl)-amine; hydrochloride]	27	538

The next lines start with results.

IC50 [1] [nM]	Structure (SMILES)	IC50 [2] [nM]
4.5	CCN(CC)C1Cc2ccccc2C(c2ccccc2)C1 (trans isomer)	207
2760	CN(C)[C@H]1CCc2ccccc2[C@H]1c1ccccc1 [Dimethyl-(1-phenyl-1,2,3,4-tetrahydro-naphthalen-2-yl)-amine]	3340
117	C=CCNC1Cc2ccccc2C(c2ccccc2)C1 (stereo not drawn) [trans-Allyl-(4-phenyl-1,2,3,4-tetrahydro-naphthalen-2-yl)-amine; hydrochloride]	–
